Test results reported in ChEMBL document CHEMBL1122325, “2-[(Phenylthio)methyl]pyridine derivatives: new antiinflammatory agents” (1983).
The source made the active and inactive calls. No cut-off for these calls is given here.

Columns and labels:
[1] = organism: Rattus norvegicus; assay: Reduction in exudate volume in rat pleural carrageenan test.; type: functional
Summary of the method: (§1)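 Fasted male Sprague-Dawley rats (160-200 g, 8-10/group) dosed orally at four levels in 0.2% methylcellulose, or vehicle, 30 min before intrapleural carrageenin (125 μg in 0.2 mL saline); no iv BSA. Killed 4 h later; pleural exudate volume and white cells measured by phenol red dye dilution, inhibition calculated against vehicle controls.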

[2] = organism: Rattus norvegicus; assay: Reduction in leukocyte numbers in rat pleural carrageenan test.; type: functional; summary of the method: as §1
[3] = organism: Rattus norvegicus; assay: Reduction in exudate volume in rat pleural RPAR test.; type: functional
Summary of the method: (§2)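 Fasted male Sprague-Dawley rats (160-200 g, 8-10/group) received BSA 3 mg/kg iv, then 1 h later intrapleural rabbit anti-BSA γ-globulin (0.2 mL); oral compound (four doses, 0.2% methylcellulose) or vehicle 30 min before. At 4 h, exudate volume and white cell count by phenol red dye dilution; percent inhibition versus control mean; ED50 by least-squares regression.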

[4] = system: Rattus norvegicus; assay: Inhibition of dermal RPAR in rats following p.o. administration.; type: functional
Summary of the method: (§3)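 Male Sprague-Dawley rats (140-160 g, n=6/group), fasted 18 h, given iv BSA 0.15% w/v with 0.4% Evans Blue in saline, then test agent orally in 0.2% methylcellulose about 1 h later (three dose levels, vehicle controls). Anti-BSA rabbit γ-globulin injected intradermally 30 min post-dose; lesions excised at 4 h, dye-outlined diameters measured, percent inhibition of lesion area versus control; 40% inhibition dose by least-squares regression.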

[5] = organism: Rattus norvegicus; assay: Reduction in leukocyte numbers in rat pleural RPAR exudate.; type: functional; summary of the method: as §2
[6] = organism: Rattus norvegicus; assay: animal or person; type: functional; conditions: po
[7] = system: Rattus norvegicus; assay: Inhibition of dermal RPAR in rats following p.o. administration; Not significant.; type: functional; summary of the method: as §3
[8] = organism: Rattus norvegicus; assay: (§4) Reduction in leukocyte numbers in rat pleural RPAR exudate; Nonactive.; type: functional, organism-based; summary of the method: as §2
[9] = organism: Rattus norvegicus; assay: as §4; type: functional, organism-based; summary of the method: as §2; remark: listed apart in the source
[10] = organism: Rattus norvegicus; assay: Reduction in exudate volume in rat pleural RPAR test; Nonactive.; type: functional, organism-based; summary of the method: as §2
[11] = system: Rattus norvegicus; assay: Percent inhibition of rat dermal RPAR following 350 umol/kg p.o. administration.; type: functional; conditions: po; summary of the method: as §3

Row | SMILES | ED40 [4] [µM/kg] | inhibition in vivo at 350 µmol/kg [6] [%] | further results
1 | C[C@]12CCC(=O)C=C1CC[C@@H]1[C@@H]2[C@@H](O)C[C@@]2(C)[C@H]1CC[C@]2(O)C(=O)CO [HYDROCORTISONE] | 33 |  | ED50 [1]: 33 µmol/kg; ED50 [2]: 25 µmol/kg; ED50 [3]: 38 µmol/kg; ED50 [5]: 50 µmol/kg
2 | C[n+]1ccccc1CSc1ccc(Br)cc1 |  | 22 | 
3 | Cc1cc(C(C)(C)C)ccc1SCc1ccccn1 |  | 30 | 
4 | Clc1ccc(Cc2ccccn2)cc1 |  | 35 | 
5 | Cl.O=[N+]([O-])c1ccc(SCc2ccccn2)cc1 | 233 |  | 
6 | Clc1ccc(OCc2ccccn2)cc1 |  | 39 | 
7 | Oc1ccc(SCc2ccccn2)cc1 |  |  | ED40 [7]: inactive
8 | CC(=O)Nc1ccc(SCc2ccccn2)cc1 |  | 30 | 
9 | CC(C)(C)c1ccc(SCc2ccccn2)cc1 |  | 34 | 
10 | Brc1ccc(CSCc2ccccn2)cc1 |  | 31 | 
11 | Cl.c1ccc(CSc2ncccn2)nc1 | 283 |  | 
12 | Brc1ccccc1SCc1ccccn1.Cl | 282 |  | 
13 | Cl.Cl.c1ccc(CSc2ccncc2)nc1 | 149 |  | 
14 | Brc1ccc(SCC2CCCCN2)cc1 (stereo unspecified) | 430 |  | 
15 | Cc1ccc(CSc2ccc(Br)cc2)nc1 |  |  | ED40 [7]: inactive
16 | c1ccc(CCc2ccccn2)cc1 |  | 36 | 
17 | Cl.Oc1nc(SCc2ccccn2)nc2ccccc12 | 177 |  | 
18 | Brc1ccc(NCc2ccccn2)cc1 |  |  | ED40 [7]: inactive
19 | Cl.Clc1ccccc1SCc1ccccn1 | 300 |  | 
20 | Brc1ccc(CSc2ccccn2)cc1 |  | 36 | 
21 | Cl.[O-][S+](Cc1ccccn1)c1ccc(Br)cc1 (stereo unspecified) | 216 |  | 
22 | Cl.Clc1ccc(SCc2ccccn2)cc1 | 186 |  | ED50 [3]: 154 µmol/kg; ED50 [5]: 162 µmol/kg
23 | COc1ccc2c(c1)c(CC(=O)O)c(C)n2C(=O)c1ccc(Cl)cc1 [INDOMETHACIN] |  |  | ED50 [1]: 3 µmol/kg; ED40 [7]: inactive; ED50 [8]: inactive; ED50 [9]: inactive; ED50 [10]: inactive
24 | Cc1cccc(CSc2ccc(Br)cc2)n1 |  | 28 | 
25 | Clc1ccnc(CSc2ccc(Br)cc2)c1 |  |  | ED40 [7]: inactive
26 | Cl.FC(F)(F)c1cccc(SCc2ccccn2)c1 | 307 |  | 
27 | CN1CCCCC1CSc1ccc(Br)cc1.Cl (stereo unspecified) | 159 |  | 

Row | SMILES | ED40 [4] [µM/kg] | inhibition in vivo at 350 µmol/kg [6] [%] | further results
28 | Brc1ccc(SCCc2ccccn2)cc1 |  |  | ED40 [7]: inactive
29 | Cc1ccc(O)c(CSc2ccc(Br)cc2)n1 |  |  | ED40 [7]: inactive
30 | Brc1ccc(SCc2ccccn2)cc1.Cl | 151 |  | ED50 [1]: 142 µmol/kg; ED50 [2]: 215 µmol/kg; ED50 [3]: 82 µmol/kg; ED50 [5]: 73 µmol/kg
31 | Cl.[O-][n+]1ccccc1CSc1ccc(Br)cc1 | 148 |  | 
32 | c1ccc(CSc2nc3ccccc3s2)nc1 |  |  | ED40 [7]: inactive
33 | Brc1ccc(SCc2cc(-c3ccccc3)ccn2)cc1 |  |  | ED40 [7]: inactive
34 | Clc1cccc(CSc2ccc(Br)cc2)n1 |  |  | ED40 [7]: inactive
35 | Brc1ccc(Sc2ccccn2)cc1.Cl | 369 |  | 
36 | Brc1ccc(SCc2ccncc2)cc1 |  | 26 | 
37 | COc1ccc(SCc2ccccn2)cc1.Cl |  |  | Inhibition [7]: 23%
38 | CC(Sc1ccc(Br)cc1)c1ccccn1.Cl (stereo unspecified) | 212 |  | 
39 | Brc1ccc(SCc2cccc(CSc3ccc(Br)cc3)n2)cc1 |  |  | ED40 [7]: inactive
40 | Cc1cccnc1CSc1ccc(Br)cc1 |  | 25 | 
41 | Oc1cccnc1CSc1ccc(Br)cc1 |  |  | ED40 [7]: inactive
42 | Cc1ccc(SCc2ccccn2)cc1 |  |  | ED40 [7]: inactive
43 | Cl.Fc1ccc(SCc2ccccn2)cc1 | 159 |  | ED50 [3]: 137 µmol/kg; ED50 [5]: 129 µmol/kg
44 | Brc1ccc(SCc2cccnc2)cc1 |  | 23 | 
45 | Cl.Clc1ccc(SCc2ccccn2)cc1Cl | 402 |  | 
46 | Cl.c1ccc(SCc2ccccn2)cc1 | 101 |  | ED50 [3]: 172 µmol/kg; ED50 [5]: 252 µmol/kg
47 | Nc1ccc(SCc2ccccn2)cc1 |  | 25 | 
48 | c1ccc(CSC2CCCCC2)nc1 |  | 21 | 
49 | COc1cccc(SCc2ccccn2)c1.Cl | 273 |  | 
50 | Cl.O=S(=O)(Cc1ccccn1)c1ccc(Br)cc1 | 192 |  | 
51 | Cl.Clc1cccc(SCc2ccccn2)c1 | 223 |  | 
52 | c1ccc(CSc2nc3ccccc3o2)nc1 |  | 26 | 
53 | COc1cccnc1CSc1ccc(Br)cc1 |  |  | inhibition in vivo at 350 µmol/kg [11]: 26%
